Peptide text beside a SMILES is read from it.
Columns and labels:
[1] = system: 11 bacterial strains (S. aureus, P. aeruginosa, A. baumannii, K. pneumoniae, E. coli); experiment: Antimicrobial activity screening, summary over groups of strains; format: cell-based; conditions: 50 µg/ml screen
[2] = system: A. baumannii ATCC 19606; experiment: Antimicrobial activity screening; format: cell-based, Acinetobacter baumannii; conditions: 50 µg/ml screen
[3] = system: Galleria mellonella larvae; experiment: In vivo toxicity in Galleria mellonella larvae; conditions: G. mellonella larvae, N=10 per group
In short: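 Sixth-instar Galleria mellonella larvae (200–300 mg) were held in sawdust at 4 °C until use. Groups of ten were injected with 10 μl of test compound, colistin or 0.9 % NaCl saline control into the second rear proleg, then kept at 30 °C.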

CC[C@H](C)[C@H](NC(=O)[C@@H](CCCCN)NC(=O)[C@H](CCCCN)NC(=O)[C@H](Cc1ccccc1)NC(=O)[C@H](CC(C)C)NC(=O)[C@H](CCCCN)NC(=O)[C@@H](N)CCCCN)C(=O)N[C@@H](CC(C)C)C(=O)N[C@@H](CCCCN)C(=O)N[C@@H](Cc1ccc(O)cc1)C(=O)N[C@@H](CC(C)C)C(N)=O [BP146]
growth reduction in all strains except P. aeruginosa ST175–1 [1]: at least 89%

CC[C@H](C)[C@H](NC(=O)[C@H](CCCCN)NC(=O)[C@H](CCCCN)NC(=O)[C@H](Cc1c[nH]cn1)NC(=O)[C@H](CC(C)C)NC(=O)[C@H](CCCCN)NC(=O)[C@H](Cc1ccccc1)NS(=O)(=O)c1ccc(C)cc1)C(=O)N[C@@H](CC(C)C)C(=O)N[C@@H](CCCCN)C(=O)N[C@H](C(=O)N[C@@H](CC(C)C)C(N)=O)C(C)C [BP275] (HELM PEPTIDE1{[Cc1ccc(S(=O)(=O)[*:2])cc1].F.K.L.H.K.K.I.L.K.V.L.[am]}$$$$V2.0)
growth inhibition against A. baumannii ATCC 19,606 [2]: ≥ 93%

CCCC(=O)NCCCC[C@H](NC(=O)[C@@H](NC(=O)[C@H](CCCCN)NC(=O)[C@H](CCCCN)NC(=O)[C@@H](Cc1ccccc1)NC(=O)[C@H](CC(C)C)NC(=O)[C@H](CCCCN)NC(=O)[C@H](CCCCN)NC(C)=O)[C@@H](C)CC)C(=O)N[C@@H](CCCCN)C(=O)N[C@@H](Cc1ccc(O)cc1)C(=O)N[C@@H](CC(C)C)C(N)=O [BP474]
growth inhibition against A. baumannii ATCC 19,606 [2]: ≥ 93%

Colistin
mortality after 24h ([3]; 50 µg/larvae (10 μl of 5 mg/ml), 30 °C): 50% | LD50 ([3]; 10 μl injected, viability at 48h): 5 mg/mL
